Measurements pooled from the literature.
Protocols differ between the studies behind these lines.
Oprd1: Delta-type opioid receptor (Oprd1, Mus musculus, UniProt P32300)
CHRM2: Muscarinic acetylcholine receptor M2 (CHRM2, Homo sapiens, UniProt P08172)
lecA: PA-I galactophilic lectin (lecA, Pseudomonas aeruginosa, UniProt Q05097)

CC(C)[C@H](NC(=O)[C@H](CCCCN)NC(=O)[C@@H](NC(=O)[C@@H]1CCCN1C(=O)[C@H](CCCNC(=N)N)NC(=O)CNC(=O)[C@@H](NC(=O)[C@@H](NC(=O)CNC(=O)[C@H](CO)NC(=O)CNC(=O)CCCC[C@@H]1SC[C@@H]2NC(=O)N[C@@H]21)[C@@H](C)O)[C@@H](C)O)[C@@H](C)O)C(=O)N[C@@H](Cc1ccccc1)C(=O)N[C@H](C(=O)N1CCC[C@H]1C(=O)N1CCC[C@H]1C(=O)N[C@@H](Cc1ccccc1)C(=O)N[C@@H](CCCCN)C(=O)N[C@H](C(=O)N[C@@H](CCCCN)C(=O)N[C@@H](CO)C(=O)N[C@@H](Cc1c[nH]cn1)C(=O)N[C@@H](Cc1ccccc1)C(=O)N[C@@H](Cc1c[nH]cn1)C(N)=O)[C@@H](C)O)C(C)C
Kd (DMC1 (Homo sapiens, UniProt Q14565); binding, BLI): 0.0013 µM

Cc1cc(O)cc(C)c1C[C@H](N)C(=O)N[C@H](C)C(=O)N[C@@H](Cc1ccccc1)C(=O)N[C@@H](CCCN)C(N)=O
Ki (Oprd1; ligand displacement, radioligand; cell membranes): 0.06 µM

CC(=O)NC[C@H](NC(=O)[C@H](CCCNC(=N)N)NC(=O)[C@H](CCCNC(=N)N)NC(=O)[C@H](CC(C)C)NC(=O)[C@H](Cc1ccccc1)NC(=O)CNC(=O)CNC(=O)[C@H](Cc1ccc(O)cc1)NCc1ccccc1)C(=O)N[C@@H](CCCNC(=N)N)C(=O)N1CCC[C@H]1C(=O)N[C@@H](CCCCN)C(N)=O
Ki (Oprd1; ligand displacement, radioligand; cell membranes): 2.29 µM

N[C@H](CO)Cc1ccccc1
Kd (Phenylalanine-4-hydroxylase (Pah, Rattus norvegicus, UniProt P04176); binding, fluorescence; pH 7.5): 10600 µM

COc1cc(C(=O)N2CC[C@@H](O)[C@@H](N)C2)cc2nc(-c3cc4ccccc4n3CC3CC3)n(C)c12
EC50 (CHRM2; calcium signal, agonist): > 15.8 µM

Cc1nccc2c1[nH]c1ccccc12
Ki (Amine oxidase [flavin-containing] A (Maoa, Rattus norvegicus, UniProt P21396); enzyme activity, inhibitor): 0.75 µM

CC(C)C[C@H](NC(=O)[C@H](Cc1ccccc1)NC(=O)[C@H](Cc1ccc(O)cc1)NC(=O)CNC(=O)[C@H](CCCCN)NC(=O)[C@H](CO)NC(=O)[C@H](CCC(N)=O)NC(=O)CNC(=O)[C@@H](NC(=O)[C@H](CO)NC(=O)[C@@H]1CCCN1C(=O)[C@H](CO)NC(=O)[C@H](CCC(N)=O)NC(=O)[C@H](Cc1ccc(O)cc1)NC(=O)[C@H](CCC(=O)O)NC(=O)[C@H](C)NC(=O)[C@H](CCCCN)NC(=O)[C@@H](N)Cc1ccccc1)C(C)C)C(=O)N[C@@H](Cc1ccccc1)C(=O)N[C@@H](CCCNC(=N)N)C(=O)N1CCC[C@H]1C(=O)N[C@@H](CCCNC(=N)N)C(=O)N[C@@H](CC(N)=O)C(N)=O
EC50 (Neuromedin-U receptor 1 (Mus musculus, UniProt O55040); inositol phosphate, agonist): 0.000166 µM

CC(C)C[C@H](NC(=O)CNC(=O)[C@H](C)NC(=O)c1ccc(S[C@@H]2O[C@H](CO)[C@H](O)[C@H](O)[C@H]2O)cc1)C(=O)N[C@@H](C)C(=O)N1CCN(c2cc3c(cc2F)c(=O)c(C(=O)O)cn3C2CC2)CC1
Ki (lecA; ligand displacement, FP): 12.9 µM

CC[C@H](C)[C@H](NC(=O)[C@H](Cc1ccccc1)NC(=O)[C@H](CC(=O)O)NC(=O)[C@H](CCCNC(=N)N)NC(=O)[C@@H](NC(=O)[C@H](C)NC(=O)[C@H](CC(C)C)NC(=O)[C@H](CC(N)=O)NC(=O)[C@H](CC(=O)O)NC(=O)[C@H](CC(C)C)NC(=O)[C@@H](NC(=O)[C@@H](NC(=O)[C@H](CO)NC(=O)[C@H](CCSC)NC(=O)[C@H](CCC(=O)O)NC(=O)[C@H](CC(=O)O)NC(=O)[C@H](CO)NC(=O)[C@H](Cc1ccccc1)NC(=O)[C@H](CO)NC(=O)CNC(=O)[C@H](CC(=O)O)NC(=O)[C@H](C)NC(=O)[C@@H](N)Cc1c[nH]cn1)[C@@H](C)O)[C@@H](C)CC)[C@@H](C)O)C(=O)N[C@@H](CC(N)=O)C(=O)N[C@@H](Cc1c[nH]c2ccccc12)C(=O)N[C@@H](CC(C)C)C(=O)N[C@H](C(=O)N[C@@H](CCC(N)=O)C(=O)N[C@H](C(=O)N[C@@H](CCCCN)C(=O)N[C@H](C(=O)N[C@H](C(=O)N[C@@H](CC(=O)O)C(=O)O)[C@@H](C)O)[C@@H](C)CC)[C@@H](C)O)[C@@H](C)CC
EC50 (Gastric inhibitory polypeptide receptor (Mus musculus, UniProt Q0P543); reporter gene, agonist, luciferase): > 1 µM

CC(C)C[C@H](NC(=O)CNC(=O)[C@H](C)NC(=O)c1ccc(S[C@@H]2O[C@H](CO)[C@H](O)[C@H](O)[C@H]2O)cc1)C(=O)N[C@@H](C)C(=O)NC[C@@H]1CCN(c2cc3c(cc2F)c(=O)c(C(=O)O)cn3C2CC2)C1
Ki (lecA; ligand displacement, FP): 11.2 µM

CC(C)[C@@H](Nc1nc(Cl)nc2c1ncn2[C@H]1[C@H](O)[C@H](O)[C@]2(CN)C[C@H]12)C1CC1
Ki (CHRM2; ligand displacement, radioligand): > 6.6 µM
